Compound activity as filed in PubChem.
Exocytosis inh = lytic granule exocytosis inhibition | inhibition, % at 10 µM | TALL-104 LAMP-1 surface exposure, flow cytometry; cells stimulated with thapsigargin and PMA | hit rate 0.66% among 360,000;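 active = inhibition above about 55%, limit read from the data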
UPR XBP1 act = adaptive UPR (XBP1) activation; CHO-XBP1 luciferase reporter, IRE1-XBP1 UPR activation, luminescence; percent of tunicamycin response, DMSO as zero; activation, % at 20 µM; hit rate 0.33% among 330,000;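 active = versus positive control, 20 µM dose yields 30% or more activation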;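 note: 100% = tunicamycin at 10 µg/mL and 0% = DMSO only wells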
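incubation = overnight seeding at 37 °C, 6 h compound treatment at 37 °C | assay system = CHO-XBP1 cells stably carrying IRE1-XBP1-driven luciferase reporter | input = 1000 cells per well | detection = luciferase luminescence | dosing = single point, 20 µM final compound, 1% DMSO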
UPR CHOP act = activators of apoptotic arm of unfolded protein response (CHOP). CHO-CHOP luciferase reporter, UPR activation, luminescence; percent of tunicamycin response over DMSO baseline. activation, % at 10 µM. hit rate 0.34% among 330,000. AID 449763;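 active = at 10 µM dose, activation of 40% or more, normalized to positive control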;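 note: 100% = tunicamycin at 10 µg/mL and 0% = DMSO alone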
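System: CHO-CHOP luciferase reporter cell line | Buffer or medium: F12 medium containing 10% fetal bovine serum | Doses: One dose, 10 µM in 0.5% DMSO | Times: 6 h compound exposure at 37 °C after overnight seeding | Signal: Luciferase luminescence | Read-out: % activation vs tunicamycin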
Mdm2 MdmX PPI = disrupts the human Mdm2-MdmX interaction; SaOS-2 split-luciferase Mdm2/MdmX complementation, luminescence; inhibition, % at 8 µM; hit rate 3% among 330,000; AID 485346;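 active = inhibition of at least 50% at 8 µM in the primary screen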
ABHD5 PLIN5 PPI = blocks binding of human ABHD5 to perilipin-5 | Q00G26+Q8WTS1 | Split G. princeps luciferase complementation, luminescence, 4 h | inhibition, % at 4 µM | hit rate 0.78% among 360,000 | AID 602281;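 active = inhibition above the mean inhibition across every tested compound plus 3 SD, cut at about 22% in these data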;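 note: 0% = DMSO only wells and the 100% control is not disclosed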
XBP1 UPR conf = confirmation of adaptive unfolded protein response (XBP1) activators. shares compounds with UPR XBP1 act. CHO-XBP1 IRE1-XBP1 luciferase reporter, luminescence. activation, % at 20 µM. hit rate 63% among 1,000;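 active = reporter signal at least 30% of the positive control's activation in two or more of four replicate wells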;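 note: plate controls were DMSO negative control for no effect and tunicamycin 10 µg/mL positive control for full effect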
Mdm2-MdmX conf = human Mdm2/MdmX binding inhibition, confirmed; AID 489028; inhibition, % at 8 µM; hit rate 55% among 10,000; luminescent assay; shares compounds with Mdm2 MdmX PPI; in the data active = inhibition above about 40%
Full FLuc ctr = inhibits full-length luciferase, flagging false Mdm2/MdmX hits; SaOS-2 full-length luciferase counterscreen, luminescence; shares compounds with Mdm2 MdmX PPI; hit rate 77% among 6,200; AID 504607; inhibition, % at 8 µM;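 active = mean inhibition at 8 µM reaching about 37%, which flags the compound as non-specific, limit read from the data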;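 note: p53-null SaOS-2 cells with luciferase driven by a doxycycline-inducible promoter; compound on cells about two nights before reading with doxycycline added after day one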
The depositor's hits bear a star. An excerpt weighted towards active compounds, which were near 4% of everything screened.

Screening C/C(CS(=O)(=O)c1ccccc1)=N\O returned Exocytosis inh 0, UPR XBP1 act 0, UPR CHOP act 1, Mdm2 MdmX PPI 9 and ABHD5 PLIN5 PPI 5.
Screening Cc1cc(C)c2c(c1)/C(=N\N=c1\sc3ccccc3n1C)C(=O)N2 returned Exocytosis inh 21, UPR XBP1 act 30*, UPR CHOP act 18, Mdm2 MdmX PPI 28, ABHD5 PLIN5 PPI 0 and XBP1 UPR conf 28.
For COc1ccc(C(=O)N[C@H](C(=O)NCc2ccco2)C(C)C)cc1 the results were Exocytosis inh -2, UPR XBP1 act -1, UPR CHOP act 0, Mdm2 MdmX PPI -4 and ABHD5 PLIN5 PPI -1.
COc1ccc(/C(C)=N/N2C(=O)c3ccccc3NC2c2ccc(O)c(OC)c2)cc1 (centres undefined) was read as Exocytosis inh 0, UPR XBP1 act 1, UPR CHOP act 3, Mdm2 MdmX PPI -7 and ABHD5 PLIN5 PPI 9.
CCN(CC)CCCN1C(=O)C(O)=C(C(=O)c2ccc(C)o2)C1c1ccc(C)o1 (centres undefined) was read as Exocytosis inh 3, UPR XBP1 act -4, UPR CHOP act 0, Mdm2 MdmX PPI -23 and ABHD5 PLIN5 PPI 8.
O=C(Oc1ccc2c(c1)OCO2)c1cc2c(s1)CCC2 was read as Exocytosis inh -1, UPR XBP1 act 37*, UPR CHOP act 35, Mdm2 MdmX PPI 97*, ABHD5 PLIN5 PPI -4, XBP1 UPR conf 9, Mdm2-MdmX conf 78* and Full FLuc ctr 21.
Screening Cc1c(Cl)cccc1Nc1nc(NCCO)c2ccccc2n1 returned Exocytosis inh -6, UPR XBP1 act 75*, UPR CHOP act 9, Mdm2 MdmX PPI 30, ABHD5 PLIN5 PPI 6 and XBP1 UPR conf 58*.
CCOC(=O)c1c(NC(=O)c2cc(C)on2)c2cc([N+](=O)[O-])ccc2n1C was read as UPR XBP1 act 84*, UPR CHOP act 20, Mdm2 MdmX PPI 85*, XBP1 UPR conf 49* and Mdm2-MdmX conf 6.
For O=C(CCn1cnnn1)NC1CCCN(Cc2ccccc2F)C1 (centres undefined) the results were Exocytosis inh -11, UPR XBP1 act -3, UPR CHOP act 1, Mdm2 MdmX PPI 5 and ABHD5 PLIN5 PPI -1.
`O=C(c1ccc(Br)cc1)c1cc([N+](=O)[O-])ccc1N1CCCCC1` gave Exocytosis inh 21, UPR XBP1 act 32*, UPR CHOP act 1, Mdm2 MdmX PPI 58*, ABHD5 PLIN5 PPI -5, XBP1 UPR conf 18, Mdm2-MdmX conf 52* and Full FLuc ctr 95*.
Screening CC1(C(=O)NS(=O)(=O)C2CC2)CCN(C(=O)c2ccc(F)c(Cl)c2)C1 (centres undefined) returned Exocytosis inh 1 and ABHD5 PLIN5 PPI 0.
Screening O=C1NC[C@H](Cc2ccccc2)N(C[C@H]2CCCN2C[C@H](Cc2ccccc2)N2C[C@H](Cc3ccccc3)N(CC3CCCCCC3)C(=O)C2=O)C1=O returned Exocytosis inh -6 and ABHD5 PLIN5 PPI 11.
`COc1cc(/C=C(\C#N)C(=O)N2CCc3ccccc32)ccc1O` gave Exocytosis inh 0, UPR XBP1 act -2, UPR CHOP act -1, Mdm2 MdmX PPI 18 and ABHD5 PLIN5 PPI 9.
For CCOc1cccc(=O)c2c(C)n(Cc3ccccc3)c(C)c12 the results were Exocytosis inh -2, UPR XBP1 act 2, UPR CHOP act 0, Mdm2 MdmX PPI -26 and ABHD5 PLIN5 PPI 1.
For ClC(Cl)(Cl)c1nc2ccccc2n2nncc12 the results were Exocytosis inh -5, UPR XBP1 act 31*, UPR CHOP act -1, Mdm2 MdmX PPI 77*, ABHD5 PLIN5 PPI 0, XBP1 UPR conf 22, Mdm2-MdmX conf 60* and Full FLuc ctr 32.
